Results published in PMC10734015 (ACS Omega, 2023).
≈ marks a conversion by molar mass, not a printed value. Read-outs that look alike come from different tables or passages of the source.

Columns and labels:
[1] = system: anti-mitragynine antibody; test: Cross-reactivity study by CI-ELISA; assay type: binding, rabbit; conditions: for IC50 values: CI-ELISA, compounds at 0.001–50.0 μg/mL, 4PL fit; for cross-reactivity (%): calculated from IC50 values relative to mitragynine (eq 3)
How it was run: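 Plates coated overnight (16 h) at 4 °C with mitragynine-OVA at 0.25 μg/mL in PBS pH 7.4, washed three times in PBS, then blocked with 5% (w/v) skimmed blocker. Rabbit polyclonal IgG raised against C22-MG-cBSA was used at 1/1000 v/v in 0.05% Tween 20 and pre-incubated with test compound before transfer to wells. Detection used goat anti-rabbit-HRP at 1/2500 v/v.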

[2] = ELISA with pre-incubation (inhibition method); cited from earlier work
[3] = ELISA with pre-incubation (inhibition method); cited from earlier work; remark: listed apart in the source

Row | Compound | IC50 values [1] | cross-reactivity (%) [1] [%] | IC50 [2] [µg/mL] | IC50 [3] [µg/mL]
1 | COC(=O)C1=CO[C@@H](C)[C@@H]2CN3CCc4c([nH]c5ccc(OC)cc45)[C@@H]3C[C@H]12 [aricine] | 9.819 | 1.90 | – | –
2 | CN(C)CCCN1c2ccccc2Sc2ccc(Cl)cc21 [chlorpromazine] | – | – | 0.00058 (≈ 0.00182 µM) | –
3 | CC1(C)C(C(=O)OC(C#N)c2cccc(Oc3ccccc3)c2)C1(C)C (centres unmarked) [fenpropathrin] | – | – | – | 0.34 (≈ 0.973 µM)
4 | COC(=O)[C@H]1[C@H]2C[C@@H]3c4[nH]c5cc(OC)ccc5c4CCN3C[C@H]2C[C@@H](OC(=O)c2cc(OC)c(OC)c(OC)c2)[C@@H]1OC [reserpine] | 9.889 | 1.89 | – | –
5 | corynantheidine | 1.854 | 10.08 | – | –
